Results from different studies.
Compare with care: the assays were run in different laboratories.
Target: Serine/threonine-protein kinase PLK1 (PLK1, Homo sapiens, UniProt P53350)

| Compound | test | system | conditions | measurement | value |
| --- | --- | --- | --- | --- | --- |
| CC/C(=N\NC(=O)NCc1cccc(O)c1)c1ccc(O)c(C)c1O | enzyme activity, inhibitor |  | 0.1 µM | inhibition | -2.6% |
| CCCOc1ccc(OC)c(F)c1C(=O)c1ccc(C(=O)N[C@@H]2CNC[C@H]2NC(=O)c2ccc3[nH]ncc3c2)cc1 | enzyme activity, inhibitor |  | 10 µM | remaining activity | 105% |
| CCN(CC)CCNC(=O)c1c(C)[nH]c(/C=C2\C(=O)Nc3ccc(F)cc32)c1C | enzyme activity, inhibitor |  | 1 µM | remaining activity | 110% |
| FC(F)(F)Oc1cccc(-c2cnc3ccc(-c4ccncc4)nn23)c1 | enzyme activity, inhibitor, radiometric |  | 5 µM | activity vs control | 98% |
| CC(C)(C)c1nc2c(s1)c1nc(N)ncc1c1ccc(NS(=O)(=O)c3c(F)cccc3F)c(F)c12 | enzyme activity, inhibitor, radiometric |  | 1 µM | remaining activity | 101% |
| COc1cc(Nc2c(C#N)cnc3cc(OCCCN4CCN(C)CC4)c(OC)cc23)c(Cl)cc1Cl | cell-free assay |  | 0.5 µM | remaining signal | 93.8% |
| Nc1nc(Nc2ccccc2)sc1C(=O)c1c(F)cccc1F | enzyme activity, inhibitor |  | 10 µM | remaining activity | 86% |
| O=C1Nc2ccc(Cl)cc2C1=Cc1cc(Cl)c(O)c(Cl)c1 | cell-free assay |  | 0.5 µM | remaining signal | 99.8% |
| CS(=O)(=O)Nc1cccc(-c2csc(NC(=O)CSc3nc4nccnc4c(=O)n3CCc3ccccc3)n2)c1 | enzyme activity, inhibitor |  | 10 µM | inhibition | 11% |
| O=C(O)[C@@H]1[C@@H](Cn2nnc3ccccc3c2=O)CC[C@H]1C(=O)c1ccc(OCCC2CCOCC2)cc1 | cell-free assay, competition with immobilised ligand |  | 1 µM | remaining binding | 80% |
| Cc1[nH]c(/C=C2\C(=O)Nc3ccc(F)cc32)c(C)c1C(=O)N[C@H]1CCN(C(=O)N(C)C)C1 | enzyme activity, inhibitor |  | 0.1 µM | remaining activity | 126% |
| CCOc1cc(-c2nncn2C)ccc1Nc1ncc2cc(C)nc(NCC(C)(C)C)c2n1 | enzyme activity, inhibitor, FRET |  | 1 µM | inhibition | 17% |
| Cc1cc(NC(=O)c2cccc(S(F)(F)(F)(F)F)c2)cc(-n2ccn3nc(-c4cccnc4)cc23)c1 | cell-free assay, competition with immobilised ligand |  | 1 µM | remaining binding | 95.3% |
| Cc1ccc(NC(=O)c2ccc(C)c(C(F)(F)F)c2)cc1C#Cc1nn(C2CCC(O)CC2)c2ncnc(N)c12 (centres unmarked) | cell-free assay |  | 10 µM | remaining signal | 92% |
| O=C(Nc1cnn(-c2csc(C(=O)NC3COC3)c2)c1)Nc1c(F)cccc1Cl | enzyme activity, inhibitor |  | 5 µM | remaining activity | 95.5% |
| CS(=O)(=O)CCNCc1ccc(-c2ccc3ncnc(Nc4ccc(OCc5cccc(F)c5)c(Cl)c4)c3c2)o1 | cell-free assay |  | 0.5 µM | remaining signal | 99% |

| Compound | test | system | conditions | measurement | value |
| --- | --- | --- | --- | --- | --- |
| Cc1nc(C2CCN(C(=O)c3ccc(OC(F)(F)F)cc3N)CC2)c2ncc(N3CCN(C)CC3)cc2n1 | cell-free assay, competition with immobilised ligand |  | 1 µM | remaining binding | 79% |
| CCN(CC)c1ccc(C2=NNC(=O)CC2C)cc1[N+](=O)[O-] (centres unmarked) | enzyme activity, inhibitor |  | 10 µM | remaining activity | 103% |
| CN(C)C1CCN(CC#Cc2nn(C3CCCC3)c3nc(NCc4ccccc4)ncc23)C1 (centres unmarked) | enzyme activity, inhibitor, FRET |  | 0.1 µM | inhibition | -1% |
| COc1cc(/C=C/C(=O)CC(=O)/C=C/c2ccc(O)c(OC)c2)ccc1O | enzyme activity, inhibitor |  | 1 µM | activity vs control | 75% |
| COc1cc2ncnc(Nc3ccc(Oc4ccccc4)cc3C)c2cc1OC | enzyme activity, inhibitor |  | 1 µM | inhibition | 3% |
| CN(c1ncccc1CNc1nc(Nc2ccc3c(c2)CC(=O)N3)ncc1C(F)(F)F)S(C)(=O)=O | enzyme activity, inhibitor |  | 1 µM | inhibition | 22.1% |
| Cn1nc(C(=O)NCc2ccc(C(=O)O)cc2)cc1-c1ccc2[nH]ccc2c1 | cell-free assay, competition with immobilised ligand |  | 0.1 µM | remaining binding | 95% |
| Cn1c(=O)n(-c2ccc(C(C)(C)C#N)cc2)c2c3cc(-c4cnc5ccccc5c4)ccc3ncc21 | enzyme activity, inhibitor |  | 10 µM | remaining activity | 95% |
| O=C(Nc1ccc(Oc2ccc(F)cc2)cc1)N1CCc2ncccc2[C@H]1c1ccc(F)cc1 | cell-free assay, competition with immobilised ligand |  | 1 µM | remaining binding | 78% |
| Cc1ccc(NC(=O)c2ccc(CN3CCN(C)CC3)cc2)cc1Nc1nc(-c2cccnc2)cs1 | cell-free assay |  | 0.5 µM | remaining signal | 101% |
| CNCc1ccccc1-c1csc([C@H](C)Nc2nc(C)nc3cc(OC)c(OC)cc23)c1 | cell-free assay, competition with immobilised ligand |  | 1 µM | remaining binding | 85% |
| CCN1CCN(Cc2ccc(NC(=O)c3ccc(C)c(Oc4ccnc5[nH]ccc45)c3)cc2C(F)(F)F)CC1 | target engagement in cells, inhibitor, chemoproteomics | Huh-7 | 10 µM | inhibition | -35% |
| CNC(=O)Nc1ccc2c(c1)CC[C@@]21OC(=O)N(CC(=O)N(Cc2ccc(F)cc2)[C@@H](C)C(F)(F)F)C1=O | cell-free assay, competition with immobilised ligand |  | 1 µM | remaining binding | 63% |
| COc1cc(Nc2cnc(C#N)c(O[C@H](C)CN(C)C)n2)ncc1-c1cnn(C)c1 | enzyme activity, inhibitor, radiometric |  | 10 µM | remaining activity | 104% |
| Cn1cc(Cl)c2c(Oc3c(F)cc(Nc4cc(Cl)nc(N)n4)cc3F)ccnc21 | cell-free assay, competition with immobilised ligand |  | 0.1 µM | remaining binding | 83% |
| Cc1cc(NC(=O)c2cccc3cc(-c4cccc5[nH]nc(N)c45)ccc23)ccc1F | enzyme activity, inhibitor |  | 0.1 µM | activity vs control | 92% |
